Tb hexokinase: Trypanosoma brucei hexokinase 1 inhibitors, primary screen, biochemical, G6PDH-coupled NADH absorbance, MLSCN library. hexokinase 1 [Trypanosoma brucei]. recombinant TbHK1, G6PDH-coupled NADH A340. inhibition, % at 10 µM. 220,000 tested, 0.11% active. AID 1430, 2008;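 active = inhibition of 50% or more in the single-dose primary screen; inactive = inhibition below 50%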
Autophagy HCS: autophagy modulators in MEF cells, primary screen, imaging, high-content, MEF GFP-LC3; MEF GFP-LC3 puncta imaging; test concentration mostly 10 µM; calls only at 10 µM (by protocol); 190,000 tested, 0.98% active;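 active = percentage of spot-positive cells more than 3 SD above its plate mean, without a fluorescence outlier flag or 80% toxicity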;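 note: spot-positive cell cutoff set from DMSO-treated cells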
Ins promoter up: insulin promoter activators in MIN6 cells, imaging, high-content screening, mouse beta cells. MIN6 insulin promoter-GFP reporter; active compounds read high. z-score at 5 µM. 190,000 tested, 0.3% active;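 active = z-score above 3 at 5 µM with at least 500 cells counted in the well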
b-catenin transl: modulators of beta-catenin nuclear translocation, primary screen, imaging, HeLa cells, immunofluorescence, high-content; nuclear translocation activity, % at 5 µM; 190,000 tested, 0.3% active; AID 1665, 2009;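 active = nuclear translocation activity above 50% at 5 µM, with a well cell count of 50 or more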;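 note: per-cell ratio of nuclear to cytoplasmic median beta-catenin stain intensity; plate controls were DMSO negative control for no effect and GSK-3 inhibitor IX positive control for full effect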
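test system = HeLa cells, endogenous beta-catenin | dosing = single 5 µM dose plus 0.02–20 µM confirmation series | times = compound treatment 24 h, 37°C, 5% CO2 | technique = beta-catenin immunofluorescence imaging with DAPI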
MT stabilizer: microtubule stabilizers in HeLa cells, primary screen, imaging, high-content imaging; HeLa tubulin immunostaining HCS, 24 h; share of cells brighter than vehicle mean+2SD; % tubulin-high responders, % at 10 µM; 200,000 tested, 0.83% active; AID 2205, 2009;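 active = plate Z-score above 3 for both tubulin-high and condensed-nucleus cell shares, with cell loss under 80%, at 10 µM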;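 note: anti alpha tubulin signal scored within the nucleus-defined area of each cell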
Numbers without * were called inactive; i = inactive; ? = inconclusive; / = no result shown; + = active, no number. Rows were chosen to be rich in hits. Some 1.9% of all compounds tested hit in one or more screens of this group.

SMILES	Tb hexokinase	Autophagy HCS	Ins promoter up	b-catenin transl	MT stabilizer
CCOC(=O)CC1C(=O)NCCN1S(=O)(=O)c1ccc(OC)cc1 (configuration not stated)	6	i	-0.32	1	3
N#C/C(=C\c1cn(Cc2ccccc2)c2ccccc12)C(=O)NCc1ccco1	29	i	1.2	0	2
CCOC(=O)Nc1c(Cl)n(C)c(=O)n(C)c1=O	-3	/	0.24	-1	/
CC1CCN(C(=O)CN2C(=O)C(=O)c3ccccc32)CC1	0	+	-0.63	/	2
CC1=Nc2cc(C(=O)O)ccc2Sc2ccc(C)cc21	0	i	0.26	0	1
O=C1c2ccccc2-c2onc3ccc(Oc4ccccc4)c1c23	-4	+	1.3	3	7
CCOC(=O)N1CCN(S(=O)(=O)c2ccc(C(=O)Nc3nc4c(s3)CC(C)CC4)cc2)CC1 (configuration not stated)	-1	+	-1.1	1	20
CCOc1ccc(OCCSc2nc3ccccc3c(=O)[nH]2)cc1	-4	i	0.4	-2	1
COc1ccc(CNC(=O)C2CC(c3cc(C(F)(F)F)cc(C(F)(F)F)c3)=NO2)cc1 (configuration not stated)	4	/	-0.09	1	/
COc1ccccc1-n1ccnc1SCC(=O)NC1CCCC1	9	i	-0.02	/	2
CC(NC(=O)C1CCN(S(=O)(=O)c2cnc[nH]2)CC1)c1ccccc1 (configuration not stated)	0	i	0.11	-2	2
CCCOc1ccccc1C1CC(=O)Nc2cc3c(cc21)OCCO3 (configuration not stated)	7	i	/	-1	13*
CCCNC(=O)N1CCC(C(=O)c2ccc(Cl)cc2)CC1	2	i	3.8*	-2	2
COc1ccc(C(=O)c2sc3nc(-c4ccccc4)ccc3c2N)cc1	3	+	?	-4	6
Cc1ccc2nc(SCC(=O)Nc3cc(C(F)(F)F)ccc3N3CCOCC3)[nH]c2c1	-9	i	-0.88	/	22*
C=CCc1cc(Cl)ccc1OC(=O)Nc1cccc(Cl)c1	-10	/	0.02	-1	/
O=C(NCCC1=CCCCC1)C(=O)NCC(c1ccco1)N1CCN(c2ccc(F)cc2)CC1 (configuration not stated)	19	i	-0.11	-3	2
Cc1ccc2c(c1)C1CN(C)CCC1N2Sc1ccccc1[N+](=O)[O-] (configuration not stated)	0	/	0.15	-1	/
N=c1c(S(=O)(=O)c2ccccc2)cc2c(=O)n3ccccc3nc2n1Cc1ccco1	-8	i	0.12	-1	7
CCOc1ccc(C(=O)c2ccc(OCC)c(N)c2)cc1N	-14	i	0.26	5	53*
CN(C)c1ccc(C(=O)/C=C/c2ccc(Br)cc2)cc1	24	i	-0.01	/	4
c1ccc(CCc2nc3ccccc3[nH]2)cc1	4	i	/	0	1
CC1(C)c2ccccc2N2CCC(=O)NC21/C=C/c1ccco1 (configuration not stated)	4	i	-0.61	-5	2
CCN(CC)S(=O)(=O)c1ccc(C(=O)NNC(=O)C2CCN(S(=O)(=O)c3ccc(Cl)cc3)CC2)cc1	-1	i	/	0	3
COc1ccc(C2c3ccc(O)cc3Oc3ncn4nc(-c5ccncc5)nc4c32)cc1OC (configuration not stated)	-14	/	-0.67	0	/
SMILES	Tb hexokinase	Autophagy HCS	Ins promoter up	b-catenin transl	MT stabilizer
COc1cc(C(=O)N/N=C/c2cc([N+](=O)[O-])cs2)cc(OC)c1OC	-30	i	1.3	29	20*
CC(C)n1cc(/C=C2/NC(=O)N(c3cccc(Cl)c3)C2=O)c2ccccc21	-7	+	0.07	0	20
CCc1cc[n+](-c2nc3ccccc3nc2[N-]S(=O)(=O)c2ccc(Br)s2)cc1	-12	+	0.92	0	5
CN(C(=O)COc1cc(=O)n(C)c2ccccc12)c1ccc(Cl)cc1	0	i	1.1	/	2
CC(=O)N1CCc2cc(S(=O)(=O)NCCC(=O)N3CCN(Cc4ccccc4)CC3)ccc21	7	+	-0.66	-6	4
Cc1cc(C(=O)Nc2sc3c(c2C#N)CCC3)no1	-15	i	0.42	/	22
Cc1c(-c2ccnc3cc(C(=O)O)nn23)cnn1C	-14	+	-0.32	0	3
Clc1ccc(/C=N/NC2=Nc3cccc4cccc2c34)cc1	-12	+	2.3	0	7
COc1cc(C)nc(N2CCCC(C(=O)Nc3cccc(Cl)c3C)C2)n1 (configuration not stated)	2	i	3.9*	-3	2
Cc1cc(C)n2ncc(/C(N)=N/OC(=O)Nc3ccccc3)c2n1	-13	/	-0.51	0	/
COc1cccc(Nc2nc(-c3ccc4c(c3)OCCO4)cs2)c1	6	i	-1.1	5	34*
Cc1cc2nnc(SCC(=O)NCc3cccs3)n2c2ccccc12	-3	+	-0.63	45	42*
COc1ccc(NC(=O)c2cc(-c3ccco3)on2)cc1	0	i	-0.53	/	4
CC1=CC(C)(C)N(S(=O)(=O)c2ccc(F)cc2)c2ccccc21	3	i	0.02	0	25*
c1cc2c(cc1Nc1nc(-c3ccc4c(c3)OCO4)cs1)OCCO2	-18	i	-0.46	1	3
O=C(Nc1ccccc1-c1nc2ccccc2o1)c1ccc2c(c1)OCCO2	-19	i	/	/	15*
CCN(C(=O)COC(=O)c1ccc(Br)o1)C1CCCCC1	8	i	-0.21	3	2
Cc1ccccc1SCc1noc(C(=O)NC(C)C)c1C(=O)O	-2	i	3*	0	4
Nc1nc(CN2CCN(c3ccccc3F)CC2)nc(Nc2ccc3c(c2)OCCO3)n1	-1	i	-0.95	0	3
COc1ccc(C(=O)/C=C2/c3ccccc3CC(C)(C)N2C)cc1	-7	i	/	/	28*
CC1=C(C(=O)N2CCOCC2)C(c2ccc(OC(F)F)cc2)NC(=S)N1c1ccccc1 (configuration not stated)	5	+	-0.42	-3	3
COc1ccc(CNC(=O)CCC(=O)Nc2nnc(CC(C)C)s2)cc1	0	/	-0.04	1	/
COc1ccc(C2C(C(=O)Nc3cc(OC)c(OC)c(OC)c3)c3ccccc3C(=O)N2C)cc1 (configuration not stated)	-6	i	0.49	73*	21
COCC(C)n1c(SCC(=O)N(C)C2CCS(=O)(=O)C2)nc2ccccc2c1=O (configuration not stated)	-6	i	0.01	0	2
Cc1ccc(CSCCNC(=O)c2ccc(NS(C)(=O)=O)cc2)cc1	5	i	-0.33	0	1
